ChEMBL document CHEMBL1147379, “Antineoplastic agents, 256. Cell growth inhibitory isocarbostyrils from Hymenocallis” (1993)

Assays:
Type in all cases: functional
DMS-273 = test: Growth inhibition of human DMS273 cells
Method in brief: (§1)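 NCI 60-human-tumour-cell-line primary in vitro screen. Each compound was tested eight separate times across three concentration ranges with upper limits of 10⁻⁴, 10⁻⁵ and 10⁻⁶ M. Each range used five 10-fold dilutions. GI₅₀, TGI and LC₅₀ were calculated from the concentration-response curves for each cell line, and averaged mean-graph values were constructed from them.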

MOLT-4 = test: Growth inhibition of human MOLT4 cells; method in brief: as §1
DLD-1 = test: Growth inhibition of human DLD1 cells; method in brief: as §1
LOX IMVI = test: Growth inhibition of human LOXIMVI cells; method in brief: as §1
HCC 2998 = test: Growth inhibition of human HCC2998 cells; method in brief: as §1
SK-MEL-5 = test: Growth inhibition of human SK-MEL-5 cells; method in brief: as §1
XF498 = test: Growth inhibition of human XF498 cells
Method in brief: (§2)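 NCI 60-human-tumour-line in vitro primary screen. Each compound tested eight separate times over three concentration ranges (upper limits 10⁻⁴, 10⁻⁵ and 10⁻⁶ M), each range as five 10-fold dilutions. GI₅₀ (also TGI and LC₅₀) derived from the concentration-response curves, reported as averaged values per cell line (negative log₁₀).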

TK-10 = test: Growth inhibition of human TK10 cells; method in brief: as §2
NCI-H23 = test: Growth inhibition of human NCI-H23 cells; method in brief: as §1
UACC-62 = test: Growth inhibition of human UACC62 cells; method in brief: as §2
CCRF-CEM = test: Growth inhibition of human CCRF-CEM cells; method in brief: as §1
M19-MEL = test: Growth inhibition of human M19-MEL cells; method in brief: as §1
SNB-75 = test: Growth inhibition of human SNB75 cells; method in brief: as §1
HL-60 = test: Growth inhibition of human HL-60(TB) cells; method in brief: as §1
OVCAR-4 = test: Growth inhibition of human OVCAR4 cells; method in brief: as §1
NCI-H322M = test: Growth inhibition of human NCI-H322M cells; method in brief: as §1
SK-OV-3 = test: Growth inhibition of human SKOV3 cells; method in brief: as §1
IGROV-1 = test: Growth inhibition of human IGROV1 cells; method in brief: as §1
OVCAR-8 = test: Growth inhibition of human OVCAR8 cells; method in brief: as §1
SN12C = test: Growth inhibition of human SN12C cells; method in brief: as §1
KM12 = test: Growth inhibition of human KM12 cells; method in brief: as §1
OVCAR-5 = test: Growth inhibition of human OVCAR5 cells; method in brief: as §1
HOP-92 = test: Growth inhibition of human HOP92 cells; method in brief: as §1
SR = test: Growth inhibition of human SR cells; method in brief: as §2
ACHN = test: Growth inhibition of human ACHN cells; method in brief: as §1
[1] = Growth inhibition of human 786-O cells; method in brief: as §1
A498 = test: Growth inhibition of human A498 cells; method in brief: as §1
CAKI-1 = test: Growth inhibition of human Caki1 cells; method in brief: as §1
SK-MEL-2 = test: Growth inhibition of human SK-MEL-2 cells; method in brief: as §1
Malme-3M = test: Growth inhibition of human MALME-3M cells; method in brief: as §1
[2] = read-out: pLC50 (the source's name) (converted)

Q: Which CC50 (DMS-273; [2]) does the source give for `O=C1N[C@H]2[C@H](O)[C@H](O)[C@@H](O)C[C@@H]2c2cc3c(cc21)OCO3` here?
A: Its CC50 is 12000 nM.

Q: And the TGI (DMS-273; read-out: pTGI (converted))?
A: The TGI was 603 nM.

Q: What about the GI50 (MOLT-4) of the same molecule?
A: The GI50 was 44.7 nM.

Q: What about the CC50 (MOLT-4; [2]) of the same molecule?
A: Its CC50 is > 100000 nM.

Q: And the TGI (MOLT-4; read-out: pTGI (converted))?
A: The TGI was 1910 nM.

Q: And the GI50 (DLD-1)?
A: The GI50 was 43.6 nM.

Q: What about the CC50 (DLD-1; [2]) of the same molecule?
A: Its CC50 is > 100000 nM.

Q: And the TGI (DLD-1; read-out: pTGI (converted))?
A: Its TGI is 832 nM.

Q: And the GI50 (LOX IMVI)?
A: The GI50 was 33.1 nM.

Q: What about the CC50 (LOX IMVI; [2]) of the same molecule?
A: The CC50 was 708 nM.

Q: What about the TGI (LOX IMVI; read-out: pTGI (converted)) of the same molecule?
A: Its TGI is 158 nM.

Q: And the GI50 (HCC 2998)?
A: The GI50 was 77.6 nM.

Q: What about the CC50 (HCC 2998; [2]) of the same molecule?
A: The CC50 was 15800 nM.

Q: And the TGI (HCC 2998; read-out: pTGI (converted))?
A: Its TGI is 813 nM.

Q: And the GI50 (SK-MEL-5)?
A: The GI50 was 45.7 nM.

Q: What about the CC50 (SK-MEL-5; [2]) of the same molecule?
A: The CC50 was 1200 nM.

Q: And the TGI (SK-MEL-5; read-out: pTGI (converted))?
A: The TGI was 209 nM.

Q: What about the GI50 (XF498) of the same molecule?
A: The GI50 was 81.3 nM.

Q: What about the CC50 (XF498; [2]) of the same molecule?
A: Its CC50 is 20900 nM.

Q: And the TGI (XF498; read-out: pTGI (converted))?
A: The TGI was 724 nM.

Q: What about the GI50 (TK-10) of the same molecule?
A: Its GI50 is 251 nM.

Q: And the CC50 (TK-10; [2])?
A: Its CC50 is > 100000 nM.

Q: And the TGI (TK-10; read-out: pTGI (converted))?
A: The TGI was 1910 nM.

Q: What about the GI50 (NCI-H23) of the same molecule?
A: The GI50 was 53.7 nM.

Q: And the CC50 (NCI-H23; [2])?
A: The CC50 was 6460 nM.

Q: What about the TGI (NCI-H23; read-out: pTGI (converted)) of the same molecule?
A: The TGI was 363 nM.

Q: What about the GI50 (UACC-62) of the same molecule?
A: The GI50 was 100 nM.

Q: What about the CC50 (UACC-62; [2]) of the same molecule?
A: Its CC50 is 11000 nM.

Q: What about the TGI (UACC-62; read-out: pTGI (converted)) of the same molecule?
A: The TGI was 562 nM.

Q: And the GI50 (CCRF-CEM)?
A: Its GI50 is 34.7 nM.

Q: And the CC50 (CCRF-CEM; [2])?
A: The CC50 was > 100000 nM.

Q: And the TGI (CCRF-CEM; read-out: pTGI (converted))?
A: Its TGI is 525 nM.

Q: What about the GI50 (M19-MEL) of the same molecule?
A: Its GI50 is 39.8 nM.

Q: What about the CC50 (M19-MEL; [2]) of the same molecule?
A: The CC50 was 5250 nM.

Q: What about the TGI (M19-MEL; read-out: pTGI (converted)) of the same molecule?
A: Its TGI is 513 nM.

Q: What about the GI50 (SNB-75) of the same molecule?
A: The GI50 was 60.3 nM.

Q: And the CC50 (SNB-75; [2])?
A: Its CC50 is 24000 nM.

Q: What about the TGI (SNB-75; read-out: pTGI (converted)) of the same molecule?
A: Its TGI is 437 nM.

Q: And the GI50 (HL-60)?
A: Its GI50 is 32.4 nM.

Q: What about the CC50 (HL-60; [2]) of the same molecule?
A: The CC50 was 30200 nM.

Q: And the TGI (HL-60; read-out: pTGI (converted))?
A: Its TGI is 191 nM.

Q: And the GI50 (OVCAR-4)?
A: The GI50 was 36.3 nM.

Q: And the CC50 (OVCAR-4; [2])?
A: Its CC50 is 17000 nM.

Q: What about the TGI (OVCAR-4; read-out: pTGI (converted)) of the same molecule?
A: The TGI was 427 nM.

Q: And the GI50 (NCI-H322M)?
A: The GI50 was 70.8 nM.

Q: What about the CC50 (NCI-H322M; [2]) of the same molecule?
A: The CC50 was 57500 nM.

Q: And the TGI (NCI-H322M; read-out: pTGI (converted))?
A: The TGI was 708 nM.

Q: What about the GI50 (SK-OV-3) of the same molecule?
A: The GI50 was 91.2 nM.

Q: What about the CC50 (SK-OV-3; [2]) of the same molecule?
A: The CC50 was > 100000 nM.

Q: What about the TGI (SK-OV-3; read-out: pTGI (converted)) of the same molecule?
A: Its TGI is 1100 nM.

Q: What about the GI50 (IGROV-1) of the same molecule?
A: The GI50 was 141 nM.

Q: What about the CC50 (IGROV-1; [2]) of the same molecule?
A: Its CC50 is 67600 nM.

Q: And the TGI (IGROV-1; read-out: pTGI (converted))?
A: The TGI was 1100 nM.

Q: What about the GI50 (OVCAR-8) of the same molecule?
A: The GI50 was 70.8 nM.

Q: And the CC50 (OVCAR-8; [2])?
A: Its CC50 is 72400 nM.

Q: And the TGI (OVCAR-8; read-out: pTGI (converted))?
A: The TGI was 2290 nM.

Q: And the GI50 (SN12C)?
A: The GI50 was 141 nM.

Q: And the CC50 (SN12C; [2])?
A: The CC50 was 18200 nM.

Q: What about the TGI (SN12C; read-out: pTGI (converted)) of the same molecule?
A: Its TGI is 1820 nM.

Q: And the GI50 (KM12)?
A: Its GI50 is 46.8 nM.

Q: What about the CC50 (KM12; [2]) of the same molecule?
A: The CC50 was 24000 nM.

Q: What about the TGI (KM12; read-out: pTGI (converted)) of the same molecule?
A: Its TGI is 912 nM.

Q: What about the GI50 (OVCAR-5) of the same molecule?
A: The GI50 was 324 nM.

Q: What about the CC50 (OVCAR-5; [2]) of the same molecule?
A: The CC50 was > 100000 nM.

Q: What about the TGI (OVCAR-5; read-out: pTGI (converted)) of the same molecule?
A: The TGI was 2400 nM.

Q: What about the GI50 (HOP-92) of the same molecule?
A: Its GI50 is 75.9 nM.

Q: And the CC50 (HOP-92; [2])?
A: Its CC50 is > 100000 nM.

Q: And the TGI (HOP-92; read-out: pTGI (converted))?
A: The TGI was 741 nM.

Q: What about the GI50 (SR) of the same molecule?
A: The GI50 was 52.5 nM.

Q: What about the CC50 (SR; [2]) of the same molecule?
A: Its CC50 is 56200 nM.

Q: And the TGI (SR; read-out: pTGI (converted))?
A: Its TGI is 3240 nM.

Q: What about the GI50 (ACHN) of the same molecule?
A: The GI50 was 81.3 nM.

Q: What about the CC50 (ACHN; [2]) of the same molecule?
A: The CC50 was 11000 nM.

Q: And the TGI (ACHN; read-out: pTGI (converted))?
A: The TGI was 794 nM.

Q: And the GI50 ([1]; 786-0)?
A: The GI50 was 110 nM.

Q: What about the CC50 ([1]; 786-0, read-out: pLC50 (the source's name) (converted)) of the same molecule?
A: Its CC50 is 57500 nM.

Q: And the TGI ([1]; 786-0, read-out: pTGI (converted))?
A: The TGI was 2090 nM.

Q: And the GI50 (A498)?
A: The GI50 was 229 nM.

Q: And the CC50 (A498; [2])?
A: Its CC50 is 9330 nM.

Q: What about the TGI (A498; read-out: pTGI (converted)) of the same molecule?
A: The TGI was 1100 nM.

Q: And the GI50 (CAKI-1)?
A: The GI50 was 191 nM.

Q: And the CC50 (CAKI-1; [2])?
A: The CC50 was > 100000 nM.

Q: And the TGI (CAKI-1; read-out: pTGI (converted))?
A: The TGI was 1410 nM.

Q: What about the GI50 (SK-MEL-2) of the same molecule?
A: Its GI50 is 38 nM.

Q: And the CC50 (SK-MEL-2; [2])?
A: The CC50 was 5500 nM.

Q: And the TGI (SK-MEL-2; read-out: pTGI (converted))?
A: Its TGI is 331 nM.

Q: What about the GI50 (Malme-3M) of the same molecule?
A: Its GI50 is 75.9 nM.

Q: And the CC50 (Malme-3M; [2])?
A: Its CC50 is 8510 nM.

Q: What about the TGI (Malme-3M; read-out: pTGI (converted)) of the same molecule?
A: The TGI was 417 nM.
